Shown are actives, neighbours in structure and some others; about 2.9% of the full set was active somewhere.
PGC1a acetyl inh: PGC1a acetylation modulation, inhibitor mode; U2OS PGC1a acetylation, AlphaScreen anti-acetyl-lysine; with virally co-expressed GCN5 acetyltransferase; inhibition, % at 15.6 µM; 350,000 compounds, 0.17% hits; AID 651687;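 active = every replicate shows inhibition of at least 40%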;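 note: 0% = neutral control wells and 100% = positive control wells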
Vif imaging: inhibitors of HIV Vif. HEK293T cells, Vif self-association by quenched fluorescence, imaging, 24 h. inhibition, % at 7.49 µM. 340,000 compounds, 0.35% hits. AID 602346; in the data active = inhibition above about 50%, passing the limit was not always enough
Ecoli rRNA inh: inhibits bacterial ribosomal RNA function over humanized ribosomes. E. coli WT GFP vs humanized-ribosome RFP mutants, fluorescence, 24 h; stronger effect = lower value; DMSO median 0, no signal -100. GFP signal change (wild-type ribosome), % (concentration not given with the values). 350,000 compounds, 1.6% hits. AID 720706;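 active = significant combined selectivity score with lowered wild-type GFP, culture density cut under 30%, mutant RFP and density less affected; inactive = any of these conditions unmet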
PglD DTNB: inhibitors of Campylobacter jejuni PglD acetyltransferase; inhibition, % at 12.5 µM; AID 602405; purified PglD enzyme, DTNB colorimetric CoA detection; 360,000 compounds, 0.098% hits; in the data active = inhibition above about 16%, passing the limit was not always enough
FGF22 binding: shifts melting point of recombinant human FGF22. recombinant FGF22 thermal shift, SYPRO orange fluorescence; percent of sucrose octasulfate shift, DMSO zero. activity (Tm shift, normalised), % at 9.99 µM. 340,000 compounds, 1.5% hits. AID 651658;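 active = mean Tm shift, scaled 0 neutral to 100 positive control, at about 1.3% or above, every replicate too, limit read from the data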
Target sequence (Q9HCT0 whole entry, looked up): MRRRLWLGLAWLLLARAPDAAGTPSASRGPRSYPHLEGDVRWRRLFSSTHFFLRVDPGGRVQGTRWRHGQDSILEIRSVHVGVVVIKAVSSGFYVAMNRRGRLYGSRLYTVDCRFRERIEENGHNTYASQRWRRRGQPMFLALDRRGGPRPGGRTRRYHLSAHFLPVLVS
Cneo AK release: Cryptococcus neoformans lysis via adenylate kinase release; lysis activity, % at 15 µM; 360,000 compounds, 0.2% hits; C. neoformans lysis, adenylate kinase release luminescence, 4 h; normalised: neutral wells 0, clomiphene wells 100;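 active = mean lysis activity across replicates of at least 80%, whatever share of replicates individually reach that level; inactive = mean lysis activity below 80%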
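Test system: log-phase Cryptococcus neoformans yeast cells; Quantity: yeast cell density of 5 × 10^6 cells/mL; Buffer or medium: YPD; Doses: single compound concentration per well; Timing: 4 h at 37 °C static, read 1 h later; Measured by: AK luminescence; Read-out basis: lysis from increased AK signal; Control set: Clomiphene as positive control.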
Active calls of the source: *; ? = inconclusive; nt = no result given; ! = not confirmed by another sample.

SMILES	PGC1a acetyl inh	Vif imaging	Ecoli rRNA inh	PglD DTNB	FGF22 binding	Cneo AK release
CCOc1cc(NC(=S)NCC2CCCO2)c(OCC)cc1NC(=O)C1CC1 (stereo not drawn)	nt	1	16	nt	43*	nt
CCCc1cc(=O)oc2cc(OCc3cc(OC)c(OC)c(OC)c3)c(Cl)cc12	43	106*	nt	2	nt	-1
Cc1cc(OCC(=O)Nc2cnn(CCCC(=O)O)c2)ccc1[N+](=O)[O-]	4	-4	10	nt	0	nt
CCCNC(=O)c1onc(CSc2ccncc2)c1C(=O)NCCC	nt	-2	-1	0	0	1
C[C@H](O)C#Cc1ccc([C@@H]2[C@H]3CN(CC4CCOCC4)CCCCN3[C@H]2CO)cc1	-8	nt	8	0	0	0
CC(=O)N(C)C[C@@H]1Oc2cc(C3=CCCC3)ccc2S(=O)(=O)N([C@@H](C)CO)C[C@H]1C	-7	nt	-1	1	0	18
Cc1cc(NC(=O)c2cncc(Br)c2)ccc1NC(=O)c1cc2ccccc2o1	0	104*	3	-1	0	0
Cc1ccc(S(=O)(=O)N(C)C[C@H]2Oc3c(NS(=O)(=O)c4ccccc4)cccc3C(=O)N([C@H](C)CO)C[C@@H]2C)cc1	-10	nt	2	-3	0	-4
COc1ccccc1Cc1nc(-c2ccncc2)no1	-5	nt	1	nt	43*	nt
O=C(C[C@@H]1CC[C@H]2[C@@H](COC[C@H](O)CN2C(=O)Cc2ccccc2)O1)NC1Cc2ccccc2C1	6	nt	5	2	0	2
CC(=O)N[C@@H]1CC[C@H](CCNC(=O)C2CCC2)O[C@H]1CO	1	nt	0	-3	0	-2
Cn1c(N)c(C(=O)N/N=C/c2ccccc2)sc1=S	-6	-1	-36*	-5	1	10
COc1cc(OC)c(C(=O)OCN2C(=O)c3ccccc3C2=O)cc1OC	nt	12	2	5	0	-3
COc1cc(/C=C2/SC(=S)N(CC(=O)NC(C)(C)C)C2=O)cc(OC)c1OC	-4	-3	nt	3	nt	1
CC(=O)c1cnc2scnn2c1=O	-1	10	15	nt	43*	nt
CC(C)[C@H](NC(=O)c1ccccc1)C(=O)OCC(=O)c1ccc2c(c1)NC(=O)CO2	2	3	nt	5	nt	-4
C[C@@H]1CN([C@@H](C)CO)C(=O)c2cc(NC(=O)C3CC3)ccc2O[C@@H]1CN(C)Cc1ccc2c(c1)OCO2	1	nt	5	0	0	-31
C[C@H](CO)N1C[C@H](C)[C@@H](CN(C)C(=O)Nc2cccc3ccccc23)Oc2ccc(NC(=O)Cc3ccccc3)cc2CC1=O	0	nt	1	4	1.6*	-25
Cc1ccc(-c2csc(Nc3ccc(S(N)(=O)=O)cc3)n2)o1	2	1	20	nt	43*	nt
CNC[C@@H]1Oc2c(NS(=O)(=O)c3cccs3)cccc2C(=O)N([C@H](C)CO)C[C@@H]1C	2	nt	3	9	0	7
CNC[C@H]1Oc2cc(Br)ccc2S(=O)(=O)N([C@H](C)CO)C[C@H]1C	4	0	-1	-4	0	91*!
COc1cccc(S(=O)(=O)N[C@H]2C=C[C@H](CC(=O)NCc3ccccc3)O[C@@H]2CO)c1	-7	nt	1	-1	0	1
Cn1cccc1CC(=O)NNC(=O)Nc1ccc(Cl)cc1	nt	7	4	nt	44*	nt
CCn1c(SCC(=O)Nc2nccs2)nnc1-c1ccc(C)cc1	4	-10	nt	0	nt	3
Cc1cc(C)nc(NC(=O)NC(=O)c2ccccc2)n1	nt	-6	0	3	0	-2
SMILES	PGC1a acetyl inh	Vif imaging	Ecoli rRNA inh	PglD DTNB	FGF22 binding	Cneo AK release
CC(=O)O/N=C/c1c(Cl)n(C)c2ccccc12	nt	2	-2	nt	44*	nt
C[C@H](CO)N1C[C@H](C)[C@H](CN(C)Cc2cncnc2)Oc2cc(C#CC3CCCC3)ccc2S1(=O)=O	-1	nt	-2	1	0	11
O=C(C1CCCO1)N1CCN(C(=S)Nc2ccc(F)c(Cl)c2)CC1 (stereo not drawn)	-9	2	-29*	8	0	0
CC(=O)N(C)C[C@@H]1Oc2cc(C#CC(C)C)ccc2S(=O)(=O)N([C@@H](C)CO)C[C@H]1C	-2	nt	0	5	0	0
Cc1noc(C)c1NC(=O)Nc1ccc2c(c1)C(=O)N([C@@H](C)CO)C[C@@H](C)[C@@H](CN(C)S(=O)(=O)c1ccccc1)OCCCC[C@H](C)O2	-2	nt	-1	2	nt	2
Nc1cccc2c(O)cccc12	nt	-10	-28*	nt	0	nt
CCCNC(=O)Nc1ccc2c(c1)C(=O)N(C)C[C@H](OC)[C@@H](C)CN(Cc1ccncc1)[C@H](C)CO2	-2	nt	0	nt	nt	-3
COc1cc(/C=N/Nc2nc(N3CCCC3)nc(N3CCCC3)n2)ccc1O	-11	-11	nt	-168	nt	2
CN(CC(=O)NC(=O)NCc1ccccc1)Cc1ccc(Cl)cc1	nt	3	nt	nt	nt	nt
Nc1ncnc(NCc2ccccc2)c1[N+](=O)[O-]	nt	?	2	nt	0	nt
N#CC1=C2SCC(O)(c3ccccc3)N2C(=O)CC1c1cccs1 (stereo not drawn)	7	0	-37*	-2	1	-2
Cc1c(C(=O)Nc2ccccc2)sc2nc(-c3ccccc3)cn12	-35	-5	nt	4	nt	0
O=[N+]([O-])c1cc(CN2CCN(c3ccccc3)CC2)c(O)c2ncccc12	21	-8	-23	nt	43*	nt
CN1C(=O)N[C@@H]2c3ccccc3O[C@@]1(C)[C@@H]2COC(=O)c1ccc([N+](=O)[O-])cc1	0	nt	nt	nt	0	-2
CCOC(=O)C1=C(C)N(C)C(=S)NC1c1ccccc1Cl (stereo not drawn)	-24	nt	nt	3	nt	6
CCN(Cc1ccccc1)c1ccc(/C=N/N2CCOCC2)cc1	nt	4	-22*	nt	0	nt
C[C@@H]1CN([C@@H](C)CO)C(=O)c2c(c3ccccc3n2C)-c2ccccc2CO[C@H]1CN(C)S(=O)(=O)c1ccsc1	-64	nt	-1	4	0	-3
Cc1cc(=O)oc2cc(OCc3cc4c(cc3Cl)OCO4)ccc12	-12	40*	nt	-8	nt	-3

Source: PubChem
